Assay results published in ChEMBL document CHEMBL3046215, “Aliphatic ketones from Ruta chalepensis (Rutaceae) induce paralysis on root knot nematodes” (J Agric Food Chem, 2011).
Values after ≈ are worked out from the molar mass of the structure shown.

How the values were obtained:
Assay type in all cases: functional, organism-based
[1] = system: Meloidogyne javanica; experiment: Nematicidal activity against second-stage juvenile Meloidogyne javanica (root-knot nematode) assessed as paralysis measured after 1 day; conditions: 24 h
How it was run: (§1)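 Compounds diluted from ethanol stocks into water with Tween 20 (final ≤1% ethanol, ≤0.3% Tween). Motile vs paralyzed scored microscopically; Schneider-Orelli correction for water-control paralysis; EC50 by log-logistic regression; six replicates, two experiments.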

[2] = system: Meloidogyne javanica; experiment: Nematicidal activity against second-stage juvenile Meloidogyne javanica (root-knot nematode) assessed as paralysis measured after 1 hr; how it was run: as §1
[3] = system: Meloidogyne incognita; experiment: Nematicidal activity against second-stage juvenile Meloidogyne incognita (root-knot nematode) assessed as paralysis measured after 1 day; conditions: 24 h; how it was run: as §1
[4] = system: Meloidogyne incognita; experiment: Nematicidal activity against second-stage juvenile Meloidogyne incognita (root-knot nematode) assessed as paralysis measured after 1 hr; how it was run: as §1

| Structure (SMILES) | EC50 [1] [µg/mL] | EC50 [2] [µg/mL] | EC50 [3] [µg/mL] | EC50 [4] [µg/mL] |
| --- | --- | --- | --- | --- |
| CCCCCCCCC(C)=O [2-DECANONE] | 55.9 (≈ 358 µM) | > 500 | 55.6 (≈ 356 µM) | 235 (≈ 1500 µM) |
| CCCCCCCCCCC(C)=O [2-DODECANONE] | 59.9 (≈ 325 µM) | > 500 | 33.8 (≈ 183 µM) | > 500 |
| CCCCCCCC(C)O (stereo not drawn) [2-NONANOL] | 137 (≈ 950 µM) | 178 (≈ 1230 µM) | 108 (≈ 746 µM) | 130 (≈ 899 µM) |
| CCCCCCCC(C)=O [2-NONANONE] | 119 (≈ 837 µM) | 357 (≈ 2510 µM) | 118 (≈ 832 µM) | 279 (≈ 1960 µM) |
| CCCCCCCCCCCC(C)=O [2-TRIDECANONE] | 200 (≈ 1010 µM) | > 500 | 204 (≈ 1030 µM) | > 500 |
| CCCCCCCCCC(C)=O [METHYL NONYL KETONE] | 22.5 (≈ 132 µM) | > 500 | 20.6 (≈ 121 µM) | > 500 |
| CCCCCCCCOC(C)=O [OCTYL ACETATE] | 61.4 | 111 | 37.3 | 61.6 |
